What was measured:
[1] = biological target: T1, Polyunsaturated fatty acid lipoxygenase ALOX15 (Homo sapiens) (UniProt P16050); experiment: Activation of wild-type His6-tagged human 15-LOX expressed in Escherichia coli Rosetta DE3 assessed as 15-HpETE formation at 40 uM pre-incubated for 1 min before arachidonic acid substrate addition by cell free assay
T1 sequence (whole entry): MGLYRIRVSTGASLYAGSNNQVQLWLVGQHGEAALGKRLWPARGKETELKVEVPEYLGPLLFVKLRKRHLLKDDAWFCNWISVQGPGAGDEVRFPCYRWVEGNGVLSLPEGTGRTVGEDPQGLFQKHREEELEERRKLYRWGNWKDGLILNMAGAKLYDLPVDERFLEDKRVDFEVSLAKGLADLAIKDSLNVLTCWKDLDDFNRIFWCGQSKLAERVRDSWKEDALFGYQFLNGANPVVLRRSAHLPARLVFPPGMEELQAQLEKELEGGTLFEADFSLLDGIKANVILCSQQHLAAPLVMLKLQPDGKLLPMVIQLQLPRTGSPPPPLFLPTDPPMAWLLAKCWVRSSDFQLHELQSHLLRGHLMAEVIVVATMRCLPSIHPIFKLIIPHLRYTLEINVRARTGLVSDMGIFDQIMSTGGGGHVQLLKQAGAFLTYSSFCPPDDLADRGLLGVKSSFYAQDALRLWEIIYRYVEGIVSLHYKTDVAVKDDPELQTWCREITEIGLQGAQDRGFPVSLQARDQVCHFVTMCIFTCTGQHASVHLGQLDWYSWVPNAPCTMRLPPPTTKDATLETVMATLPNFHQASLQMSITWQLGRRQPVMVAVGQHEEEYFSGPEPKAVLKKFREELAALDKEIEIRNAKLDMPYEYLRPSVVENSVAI

[2] = biological target: T2, Polyunsaturated fatty acid lipoxygenase ALOX15 (Homo sapiens, UniProt P16050); experiment: Binding affinity to wild-type His6-tagged human 15-LOX expressed in Escherichia coli Rosetta DE3 by SPR assay
T2 sequence (P16050 whole entry): T1 sequence (whole entry)
Method in brief: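 15-LOX amine-coupled to a CM5 chip at 800 RU, 25 °C, in PBS-P pH 7.4. Compound concentrations in 5% DMSO injected serially; regenerated by buffer washing. KD from Hill fit of response units.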

| %max [1] [%] | Kd [2] [µM] | Structure (SMILES) |
| --- | --- | --- |
| 84 | 4.4 | c1cc2c3c(cccc3c1)-c1n[n+]3cc4ccccn4c3cc1-2 |
| 61 | 15.3 | C[n+]1cn(/N=C/c2ccccc2)c2ccccc21 |

— ChEMBL document CHEMBL3817796, “Discovery of Novel 15-Lipoxygenase Activators To Shift the Human Arachidonic Acid Metabolic Network toward Inflammation Resolution” (J Med Chem, 2016)
